From ChEMBL document CHEMBL1649383, “Mode of action of epoxyphomalins A and B and characterization of related metabolites from the marine-derived fungus Paraconiothyrium sp” (J Nat Prod, 2010)
≈ marks a conversion by molar mass, not a printed value.

Key:
[1] = Cytotoxicity against human MEXF 394NL cells at 0.1 ug/ml relative to control; type: functional
[2] = Cytotoxicity against human BXF 1218L cells at 0.01 ug/ml relative to control; type: functional
[3] = Cytotoxicity against human RXF 944L cells; type: functional, cell-based
Summary of the method: (§1)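 Monolayer cell survival and proliferation assay run across a panel of 36 human tumor cell lines, with IC50 determined from the resulting growth data.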

PANC-1 [4] = assay: Cytotoxicity against human PANC1 cells; type: functional, cell-based; summary of the method: as §1
HCT-116 [5] = assay: Cytotoxicity against human HCT116 cells; type: functional, cell-based
Summary of the method: (§2)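 Monolayer cell survival and proliferation assay, run within a panel of 36 human tumor cell lines; IC50 determined per cell line.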

[6] = Cytotoxicity against human RXF 1781L cells at 10 ug/ml relative to control; type: functional
[7] = Cytotoxicity against human MEXF 514L cells at 0.001 ug/ml relative to control; type: functional
[8] = Cytotoxicity against human RXF 486L cells at 1 ug/ml relative to control; type: functional
LNCaP = assay: Cytotoxicity against human LNCAP cells at 10 ug/ml relative to control; type: functional
[9] = Cytotoxicity against human RXF 486L cells at 10 ug/ml relative to control; type: functional
[10] = Cytotoxicity against human OVXF 899L cells; type: functional, cell-based; summary of the method: as §1
[11] = Cytotoxicity against human CNXF 498NL cells at 0.1 ug/ml relative to control; type: functional
[12] = Cytotoxicity against human BXF 1218L cells; type: functional, cell-based; summary of the method: as §2
NCI-H460 [13] = assay: Cytotoxicity against human H460 cells; type: functional, cell-based; summary of the method: as §2
[14] = Cytotoxicity against human LXFA 289L cells at 0.1 ug/ml relative to control; type: functional
SF-268 [15] = assay: Cytotoxicity against human SF268 cells at 0.001 ug/ml relative to control; type: functional
PANC-1 [16] = assay: Cytotoxicity against human PANC1 cells at 0.001 ug/ml relative to control; type: functional
T-24 = assay: Cytotoxicity against human T24 cells; type: functional, cell-based; summary of the method: as §1
[17] = Cytotoxicity against human RXF 393NL cells; type: functional, cell-based; summary of the method: as §1
[18] = Cytotoxicity against human GXF251L cells at 0.1 ug/ml relative to control; type: functional
NCI-H460 [19] = assay: Cytotoxicity against human H460 cells at 10 ug/ml relative to control; type: functional
HCT-116 [20] = assay: Cytotoxicity against human HCT116 cells at 0.1 ug/ml relative to control; type: functional
[21] = Cytotoxicity against human MEXF 514L cells at 10 ug/ml relative to control; type: functional
[22] = Cytotoxicity against human RXF 486L cells at 0.1 ug/ml relative to control; type: functional
[23] = Cytotoxicity against human GXF251L cells at 0.01 ug/ml relative to control; type: functional
[24] = Cytotoxicity against human LXFA 289L cells at 1 ug/ml relative to control; type: functional
[25] = Cytotoxicity against human MEXF 462NL cells at 0.1 ug/ml relative to control; type: functional
SF-268 [26] = assay: Cytotoxicity against human SF268 cells; type: functional, cell-based; summary of the method: as §1
[27] = Cytotoxicity against human PXF 1752L cells at 10 ug/ml relative to control; type: functional
[28] = Cytotoxicity against human MEXF 514L cells at 0.1 ug/ml relative to control; type: functional
[29] = Cytotoxicity against human PXF 1752L cells at 0.01 ug/ml relative to control; type: functional
[30] = Cytotoxicity against human MEXF 276L cells at 0.1 ug/ml relative to control; type: functional, MEXF276L
[31] = Cytotoxicity against human LXFA 526L cells at 1 ug/ml relative to control; type: functional
SF-268 [32] = assay: Cytotoxicity against human SF268 cells at 0.01 ug/ml relative to control; type: functional
[33] = Cytotoxicity against human CNXF 498NL cells at 0.01 ug/ml relative to control; type: functional
DU-145 [34] = assay: Cytotoxicity against human DU145 cells at 1 ug/ml relative to control; type: functional
OVCAR-3 = assay: Cytotoxicity against human OVCAR3 cells at 0.01 ug/ml relative to control; type: functional
[35] = Cytotoxicity against human LXFA 629L cells at 0.001 ug/ml relative to control; type: functional
SF-268 [36] = assay: Cytotoxicity against human SF268 cells at 0.1 ug/ml relative to control; type: functional
[37] = Cytotoxicity against human MEXF 520L cells; type: functional, cell-based; summary of the method: as §1
[38] = Cytotoxicity against human MEXF 276L cells at 10 ug/ml relative to control; type: functional, MEXF276L
[39] = Cytotoxicity against human RXF 393NL cells at 0.01 ug/ml relative to control; type: functional
[40] = Cytotoxicity against human LXFA 289L cells at 10 ug/ml relative to control; type: functional
DU-145 [41] = assay: Cytotoxicity against human DU145 cells at 0.01 ug/ml relative to control; type: functional
[42] = Cytotoxicity against human BXF 1218L cells at 0.001 ug/ml relative to control; type: functional
[43] = Cytotoxicity against human UXF 1138L cells at 1 ug/ml relative to control; type: functional
MCF7 = assay: Cytotoxicity against human MCF7 cells at 1 ug/ml relative to control; type: functional
[44] = Cytotoxicity against human LXFA 629L cells at 10 ug/ml relative to control; type: functional
[45] = Cytotoxicity against human RXF 486L cells at 0.01 ug/ml relative to control; type: functional

C=C1[C@@H](O)[C@H]2O[C@@]2(C[C@H]2C(C)=CC[C@H]3C(C)(C)CCC[C@]23C)[C@@H](O)[C@H]1O [EPOXYPHOLAMIN D]
Activity [1]: 99%
Activity [2]: 94%
IC50 [3]: 10.8 µM
IC70 [3]: 6.58 µg/mL (≈ 18.1 µM)
IC90 [3]: 11.1 µg/mL (≈ 30.6 µM)
IC50 (PANC-1 [4]): 5.43 µM
IC70 (PANC-1 [4]): 4.2 µg/mL (≈ 11.6 µM)
IC90 (PANC-1 [4]): 8.93 µg/mL (≈ 24.6 µM)
IC50 (HCT-116 [5]): 7.7 µM
IC70 (HCT-116 [5]): 4.86 µg/mL (≈ 13.4 µM)
IC90 (HCT-116 [5]): 8.47 µg/mL (≈ 23.4 µM)
Activity [6]: 21%
Activity [7]: 119%
Activity [8]: 82%
Activity (LNCaP): 27%
Activity [9]: 10%
IC50 [10]: 8.19 µM
IC70 [10]: 5.62 µg/mL (≈ 15.5 µM)
IC90 [10]: 10.7 µg/mL (≈ 29.4 µM)
Activity [11]: 71%
IC50 [12]: 1.43 µM
IC70 [12]: 0.969 µg/mL (≈ 2.67 µM)
IC90 [12]: > 10 µg/mL
IC50 (NCI-H460 [13]): 7.48 µM
IC70 (NCI-H460 [13]): 4.73 µg/mL (≈ 13 µM)
IC90 (NCI-H460 [13]): 8.23 µg/mL (≈ 22.7 µM)
Activity [14]: 106%
Activity (SF-268 [15]): 106%
Activity (PANC-1 [16]): 90%
IC50 (T-24): 12 µM
IC70 (T-24): 6.41 µg/mL (≈ 17.7 µM)
IC90 (T-24): 9.44 µg/mL (≈ 26 µM)
IC50 [17]: 11.8 µM
IC70 [17]: 6.53 µg/mL (≈ 18 µM)
IC90 [17]: 10 µg/mL (≈ 27.6 µM)
Activity [18]: 112%
Activity (NCI-H460 [19]): 3%
Activity (HCT-116 [20]): 108%
Activity [21]: 11%
Activity [22]: 97%
Activity [23]: 100%
Activity [24]: 102%
Activity [25]: 167%
IC50 (SF-268 [26]): 10.4 µM
IC70 (SF-268 [26]): 5.62 µg/mL (≈ 15.5 µM)
IC90 (SF-268 [26]): 8.36 µg/mL (≈ 23.1 µM)
Activity [27]: 13%
Activity [28]: 142%
Activity [29]: 101%
Activity [30]: 98%
Activity [31]: 119%
Activity (SF-268 [32]): 97%
Activity [33]: 91%
Activity (DU-145 [34]): 90%
Activity (OVCAR-3): 98%
Activity [35]: 96%
Activity (SF-268 [36]): 82%
IC50 [37]: 7.67 µM
IC70 [37]: 4.91 µg/mL (≈ 13.6 µM)
IC90 [37]: 8.68 µg/mL (≈ 23.9 µM)
Activity [38]: 20%
Activity [39]: 126%
Activity [40]: 39%
Activity (DU-145 [41]): 76%
Activity [42]: 106%
Activity [43]: 72%
Activity (MCF7): 68%
Activity [44]: 6%
Activity [45]: 99%
